Assay results taken from ChEMBL document CHEMBL1157505, “Design and in vitro characterization of highly sst2-selective somatostatin antagonists suitable for radiotargeting” (J Med Chem, 2008).
Activity calls are given as the source filed them. The rule behind the calls is not given here.

What was measured:
Format in all cases: functional, cell-based
[1] = molecular target: T1, Somatostatin receptor type 2 (Homo sapiens, UniProt P30874); experiment: Antagonist activity at T7 epitope tagged human cloned sst2 expressed in HEK293 cells assessed as intracellular calcium release upto 10 uM
T1 sequence (P30874 whole entry): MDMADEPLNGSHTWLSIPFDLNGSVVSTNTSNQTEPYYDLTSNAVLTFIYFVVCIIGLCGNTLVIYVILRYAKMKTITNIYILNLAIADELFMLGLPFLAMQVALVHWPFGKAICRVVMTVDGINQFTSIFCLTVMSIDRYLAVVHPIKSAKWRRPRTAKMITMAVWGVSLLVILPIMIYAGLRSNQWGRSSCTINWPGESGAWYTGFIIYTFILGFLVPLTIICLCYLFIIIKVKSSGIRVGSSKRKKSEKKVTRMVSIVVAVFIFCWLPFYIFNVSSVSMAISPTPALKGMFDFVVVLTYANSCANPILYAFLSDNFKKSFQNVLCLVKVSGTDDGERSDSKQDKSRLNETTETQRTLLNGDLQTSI
Method in brief: (§1)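 HEK-sst2 cells seeded on poly-D-lysine, cultured 1 day, loaded with Fluo-4NW dye (assay buffer HBSS/20 mM HEPES, 2.5 mM probenecid) 30 min 37 °C plus 30 min RT. Analogues alone up to 10 μM, or [Tyr3]-octreotide with 100-fold excess analogue; fluorescence (ex 485/em 520 nm) recorded 60 s at RT; percentage of ionomycin (25 μM) maximum over baseline; ≥3 experiments in triplicate.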

[2] = molecular target: T1, Somatostatin receptor type 2; experiment: Antagonist activity at T7 epitope tagged human cloned sst2 expressed in HEK293 cells assessed as [Tyr3]octreotide-induced intracellular calcium release upto 10 uM; method in brief: as §1
[3] = molecular target: T1, Somatostatin receptor type 2; experiment: Antagonist activity at T7 epitope tagged human cloned sst2 receptor expressed in HEK293 cells assessed as inhibition of [Tyr3]octreotide-induced receptor internalization upto 10 uM
Method in brief: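 Surface T7-tagged sst2 on HEK-sst2 cells labelled with anti-T7 antibody 2 h RT in DMEM-LH, then cells exposed 30 min at 37 °C to analogue (alone up to 10 μM or with [Tyr3]-octreotide), fixed in 3% paraformaldehyde, probed with HRP anti-mouse IgG, ABTS read at OD405; surface receptor as % of untreated; mean ± SEM, three experiments in duplicate.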

| SMILES | Activity [1] | Activity [2] | Activity [3] |
| --- | --- | --- | --- |
| CONC(=O)Nc1ccc(C[C@@H]2NC(=O)[C@H](NC(=O)[C@H](N)Cc3ccc(Cl)cc3)CSSC[C@@H](C(=O)N[C@@H](Cc3ccc4ccccc4c3)C(N)=O)NC(=O)[C@H]([C@@H](C)O)NC(=O)[C@H](CCCCN)NC(=O)[C@@H](Cc3c[nH]c4ccccc34)NC2=O)cc1 | inactive | – | – |
| C[C@@H](O)[C@@H]1NC(=O)[C@H](CCCCN)NC(=O)[C@@H](Cc2c[nH]c3ccccc23)NC(=O)[C@@H](N(C)C(=O)c2ccccc2)NC(=O)[C@H](NC(=O)[C@H](N)Cc2ccc(Cl)cc2)CSSC[C@@H](C(=O)N[C@@H](Cc2ccc3ccccc3c2)C(N)=O)NC1=O | inactive | – | – |
| C[C@@H](O)[C@@H]1NC(=O)[C@H](CCCCN)NC(=O)[C@@H](Cc2ccc(NC(N)=O)cc2)NC(=O)[C@H](Cc2ccc(O)cc2)NC(=O)[C@H](NC(=O)[C@@H](Cc2ccc(Cl)cc2)NC(=O)CN2CCN(CC(=O)O)CCN(CC(=O)O)CCN(CC(=O)O)CC2)CSSC[C@@H](C(=O)N[C@@H](Cc2ccc3ccccc3c2)C(N)=O)NC1=O | inactive | Active | Active |
| C[C@@H](O)[C@@H]1NC(=O)[C@H](CCCCN)NC(=O)[C@@H](Cc2c[nH]c3ccccc23)NC(=O)[C@H](Cc2ccc(NC(N)=O)cc2)NC(=O)[C@H](NC(=O)[C@H](N)Cc2ccc(Cl)cc2)CSSC[C@@H](C(N)=O)NC1=O | inactive | Active | Active |
| C[C@@H](O)[C@@H]1NC(=O)[C@H](CCCCN)NC(=O)[C@@H](Cc2c[nH]c3ccccc23)NC(=O)[C@H](Cc2ccc(NC(N)=O)cc2)NC(=O)[C@H](NC(=O)[C@@H](Cc2ccc(Cl)cc2)NC(=O)CN2CCN(CC(=O)O)CCN(CC(=O)O)CCN(CC(=O)O)CC2)CSSC[C@@H](C(=O)N[C@@H](Cc2ccc3ccccc3c2)C(N)=O)NC1=O | inactive | Active | Active |
| CC(C)C[C@@H]1NC(=O)[C@H](NC(=O)[C@H](N)Cc2ccc(Cl)cc2)CSSC[C@@H](C(=O)N[C@@H](Cc2ccc3ccccc3c2)C(N)=O)NC(=O)[C@H]([C@@H](C)O)NC(=O)[C@H](CCCCN)NC(=O)[C@@H](Cc2c[nH]c3ccccc23)NC1=O | inactive | – | – |
| C[C@@H](O)[C@@H]1NC(=O)[C@H](CCCCN)NC(=O)[C@@H](Cc2ccc(NC(N)=O)cc2)NC(=O)[C@H](Cc2ccc(NC(=O)[C@@H]3CC(=O)NC(=O)N3)cc2)NC(=O)[C@H](NC(=O)[C@@H](Cc2ccc(Cl)cc2)NC(=O)CN2CCN(CC(=O)O)CCN(CC(=O)O)CCN(CC(=O)O)CC2)CSSC[C@@H](C(=O)N[C@@H](Cc2ccc3ccccc3c2)C(N)=O)NC1=O | inactive | Active | Active |
| C[C@@H](O)[C@@H]1NC(=O)[C@H](CCCCN)NC(=O)[C@@H](Cc2c[nH]c3ccccc23)NC(=O)[C@H](Cc2ccc(NC(N)=O)cc2)NC(=O)[C@H](NC(=O)[C@H](N)Cc2ccc(Cl)cc2)CSSC[C@@H](C(=O)N[C@H](Cc2ccc(NC(N)=O)cc2)C(=O)NCC(=O)O)NC1=O | inactive | – | – |
| C[C@@H](O)[C@@H]1NC(=O)[C@H](CCCCN)NC(=O)[C@@H](Cc2c[nH]c3ccccc23)NC(=O)[C@H](Cc2ccc(O)cc2)NC(=O)[C@H](NC(=O)[C@H](N)Cc2ccc(Cl)cc2)CSSC[C@@H](C(=O)N[C@@H](Cc2ccc3ccccc3c2)C(N)=O)NC1=O | inactive | Active | Active |
| CC(=O)N[C@H](Cc1ccc([N+](=O)[O-])cc1)C(=O)N[C@@H]1CSSC[C@@H](C(=O)N[C@H](Cc2ccc(O)cc2)C(N)=O)NC(=O)[C@H]([C@@H](C)O)NC(=O)[C@H](CCCCN)NC(=O)[C@@H](Cc2c[nH]c3ccccc23)NC(=O)[C@H](Cc2ccc(O)cc2)NC1=O | inactive | – | Active |
| C[C@@H](O)[C@@H]1NC(=O)[C@H](CCCCN)NC(=O)[C@@H](Cc2c[nH]c3ccccc23)NC(=O)[C@H](Cc2ccc(O)cc2)NC(=O)[C@H](NC(=O)[C@@H](Cc2ccc([N+](=O)[O-])cc2)NC(=O)CN2CCN(CC(=O)O)CCN(CC(=O)O)CCN(CC(=O)O)CC2)CSSC[C@@H](C(=O)N[C@H](Cc2ccc(O)cc2)C(N)=O)NC1=O | inactive | Active | Active |
| C[C@@H](O)[C@@H]1NC(=O)[C@H](CCCCN)NC(=O)[C@@H](Cc2c[nH]c3ccccc23)NC(=O)[C@H](Cc2ccc(NC(N)=O)cc2)NC(=O)[C@H](NC(=O)[C@H](N)Cc2ccc(Cl)cc2)CSSC[C@@H](C(=O)N[C@@H](CC2CCCCC2)C(N)=O)NC1=O | inactive | – | – |
| C[C@@H](O)[C@@H]1NC(=O)[C@H](CCCCN)NC(=O)[C@@H](Cc2c[nH]c3ccccc23)NC(=O)[C@H](Cc2ccc(NC(N)=O)cc2)NC(=O)[C@H](NC(=O)[C@@H](Cc2ccc(Cl)cc2)NC(=O)CCOCCOCCOCCNC(=O)CN2CCN(CC(=O)O)CCN(CC(=O)O)CCN(CC(=O)O)CC2)CSSC[C@@H](C(=O)N[C@@H](Cc2ccc3ccccc3c2)C(N)=O)NC1=O | inactive | – | Active |
| C[C@@H](O)[C@@H]1NC(=O)[C@H](CCCCN)NC(=O)[C@@H](Cc2c[nH]c3ccccc23)NC(=O)[C@H](N(C)C(=O)c2ccccc2)NC(=O)[C@H](NC(=O)[C@H](N)Cc2ccc(Cl)cc2)CSSC[C@@H](C(=O)N[C@@H](Cc2ccc3ccccc3c2)C(N)=O)NC1=O | inactive | – | Active |

The remaining lines, values ahead:

| Activity [1] | Activity [2] | Activity [3] | SMILES |
| --- | --- | --- | --- |
| inactive | Active | Active | C[C@@H](O)[C@@H]1NC(=O)[C@H](CCCCN)NC(=O)[C@@H](Cc2c[nH]c3ccc(F)cc23)NC(=O)[C@H](Cc2ccc(NC(N)=O)cc2)NC(=O)[C@H](NC(=O)[C@H](N)Cc2ccc(Cl)cc2)CSSC[C@@H](C(=O)N[C@@H](Cc2ccc3ccccc3c2)C(N)=O)NC1=O |
| inactive | – | – | C[C@@H](O)[C@@H]1NC(=O)[C@H](CCCCN)NC(=O)[C@@H](Cc2c[nH]c3ccccc23)NC(=O)[C@H](Cc2ccc(NC(N)=O)cc2)NC(=O)[C@H](NC(=O)[C@@H](Cc2ccc(Cl)cc2)NC(N)=O)CSSC[C@@H](C(=O)N[C@@H](Cc2ccc3ccccc3c2)C(N)=O)NC1=O |
| inactive | – | – | C[C@@H](O)[C@@H]1NC(=O)[C@H](CCCCN)NC(=O)[C@@H](Cc2c[nH]c3ccccc23)NC(=O)[C@H](Cc2ccc(NC(N)=O)cc2)NC(=O)[C@H](NC(=O)[C@H](N)Cc2ccc(Cl)cc2)CSSC[C@@H](C(=O)N[C@@H](Cc2ccc(NC(=O)[C@@H]3CC(=O)NC(=O)N3)cc2)C(N)=O)NC1=O |
| inactive | – | – | C[C@@H](O)[C@@H]1NC(=O)[C@H](CCCCN)NC(=O)[C@@H](Cc2ccc(NC(N)=O)cc2)NC(=O)[C@H](Cc2ccc(O)cc2)NC(=O)[C@H](NC(=O)[C@H](N)Cc2ccc(Cl)cc2)CSSC[C@@H](C(=O)N[C@@H](Cc2ccc3ccccc3c2)C(N)=O)NC1=O |
| inactive | Active | Active | C[C@@H](O)[C@@H]1NC(=O)[C@H](CCCCN)NC(=O)[C@@H](Cc2ccc(NC(N)=O)cc2)NC(=O)[C@H](Cc2ccc(NC(=O)[C@@H]3CC(=O)NC(=O)N3)cc2)NC(=O)[C@H](NC(=O)[C@H](N)Cc2ccc(Cl)cc2)CSSC[C@@H](C(=O)N[C@@H](Cc2ccc3ccccc3c2)C(N)=O)NC1=O |
| inactive | – | – | C[C@@H](O)[C@@H]1NC(=O)[C@H](CCCCN)NC(=O)[C@H](Cc2c[nH]c3ccc(F)cc23)NC(=O)[C@H](Cc2ccc(NC(N)=O)cc2)NC(=O)[C@H](NC(=O)[C@H](N)Cc2ccc(Cl)cc2)CSSC[C@@H](C(=O)N[C@@H](Cc2ccc3ccccc3c2)C(N)=O)NC1=O |
| inactive | – | Active | C[C@@H](O)[C@@H]1NC(=O)[C@H](CCCCN)NC(=O)[C@@H](Cc2ccc(NC(N)=O)cc2)NC(=O)[C@H](Cc2ccc(O)cc2)NC(=O)[C@H](NC(=O)[C@H](N)Cc2ccc([N+](=O)[O-])cc2)CSSC[C@@H](C(=O)N[C@@H](Cc2ccc3ccccc3c2)C(N)=O)NC1=O |
| inactive | – | – | C[C@@H](O)[C@@H]1NC(=O)[C@H](CCCCN)NC(=O)[C@@H](Cc2c[nH]c3ccccc23)NC(=O)[C@H](Cc2ccc(NC(=O)NO)cc2)NC(=O)[C@H](NC(=O)[C@H](N)Cc2ccc(Cl)cc2)CSSC[C@@H](C(=O)N[C@@H](Cc2ccc3ccccc3c2)C(N)=O)NC1=O |
| inactive | – | – | C[C@@H](O)[C@@H]1NC(=O)[C@H](CCCCN)NC(=O)[C@@H](Cc2c[nH]c3ccccc23)NC(=O)[C@H](Cc2ccc(NC(N)=O)cc2)NC(=O)[C@H](NC(=O)[C@H](N)Cc2ccc(Cl)cc2)CSSC[C@@H](C(=O)N[C@H](Cc2ccc(NC(N)=O)cc2)C(N)=O)NC1=O |
| inactive | – | – | C[C@@H](O)[C@@H]1NC(=O)[C@H](CCCCN)NC(=O)[C@@H](Cc2ccc(NC(N)=O)cc2)NC(=O)[C@H](Cc2ccc(NC(=O)[C@@H]3CC(=O)NC(=O)N3)cc2)NC(=O)[C@H](NC(=O)[C@H](N)Cc2ccc([N+](=O)[O-])cc2)CSSC[C@@H](C(=O)N[C@@H](Cc2ccc3ccccc3c2)C(N)=O)NC1=O |
| inactive | – | – | C[C@@H](O)[C@@H]1NC(=O)[C@H](CCCCN)NC(=O)[C@@H](Cc2c[nH]c3ccccc23)NC(=O)[C@H](Cc2ccc(NC(N)=O)cc2)NC(=O)[C@H](NC(=O)[C@H](N)Cc2ccc(Cl)cc2)CSSC[C@@H](C(=O)N[C@@H](Cc2ccc(NC(N)=O)cc2)C(N)=O)NC1=O |
